# Laboratory results from ChEMBL document CHEMBL4364301 (Eur J Med Chem, 2019).
# Tests used:
# Type in all cases: functional
# [1] = system: DU-145; experiment: Antiproliferative activity against human DU145 cells assessed as reduction in cell growth incubated for 96 hrs by propidium iodide based 2D monolayer assay; details: DU-145, 96 h
# How it was run: (§1)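 After 24 h recovery, compound in medium or medium alone (control wells) was added at 10 half-log concentrations from 0.0032 to 100 µM, in triplicate, with at most 0.3% DMSO. After 96 h, wells were PBS-washed, stained with 7 µg/ml PI and 0.1% Triton X-100, and fluorescence read at 530/620 nm. IC50 came from a 4-parameter fit, geometric mean.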
# [2] = system: CWR22R; experiment: Antiproliferative activity against human 22Rv1 cells assessed as reduction in cell growth incubated for 96 hrs by propidium iodide based 2D monolayer assay; details: 22Rv1, 96 h; how it was run: as §1
# [3] = system: LNCaP; experiment: Antiproliferative activity against human LNCAP cells assessed as reduction in cell growth incubated for 96 hrs by propidium iodide based 2D monolayer assay; how it was run: as §1
# [4] = system: VCaP; experiment: Antiproliferative activity against human VCaP cells assessed as reduction in cell growth incubated for 96 hrs by propidium iodide based 2D monolayer assay
# How it was run: (§2)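 VCaP cells in RPMI 1640 with 10% FCS at 37 °C, 5% CO2, seeded 4,000–20,000 cells/well and left 24 h before dosing. Compounds from DMSO stocks were diluted in half-log steps in medium, 10 concentrations 0.0032–100 μM, triplicate wells, max 0.3% DMSO. After 96 h, cells were washed, stained with 7 μg/ml propidium iodide plus 0.1% Triton X-100 for 1–2 h at room temperature, and fluorescence read at ex 530/em 620 nm.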
# [5] = system: VCaP; experiment: Antiproliferative activity against human VCaP cells assessed as T/C value at 3.2 x 10^-3 uM incubated for 96 hrs by propidium iodide based 2D monolayer assay; how it was run: as §2
# [6] = system: VCaP; experiment: Antiproliferative activity against human VCaP cells assessed as T/C value at 1 x 10^-2 uM incubated for 96 hrs by propidium iodide based 2D monolayer assay
# How it was run: as §1, with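 “Cells were kept in RPMI 1640 with 25 mM HEPES, 10% FCS and gentamicin at 37 °C under 5% CO2, and plated at 4,000-20,000 cells/well. After 24” for “After 24”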
# [7] = system: VCaP; experiment: Antiproliferative activity against human VCaP cells assessed as T/C value at 1 x 10^-1 uM incubated for 96 hrs by propidium iodide based 2D monolayer assay
# How it was run: as §1, with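 “Cells were kept in RPMI 1640 with 25 mM HEPES, 10% FCS and gentamicin at 37 °C under 5% CO2, and plated at 4,000-20,000 cells/well. After 24” for “After 24”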
# [8] = system: VCaP; experiment: Antiproliferative activity against human VCaP cells assessed as T/C value at 1 uM incubated for 96 hrs by propidium iodide based 2D monolayer assay
# How it was run: as §1, with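 “Cells were kept in RPMI 1640 with 25 mM HEPES, 10% FCS and gentamicin at 37 °C under 5% CO2, and plated at 4,000-20,000 cells/well. After 24” for “After 24”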
# [9] = system: VCaP; experiment: Antiproliferative activity against human VCaP cells assessed as T/C value at 3.2 uM incubated for 96 hrs by propidium iodide based 2D monolayer assay
# How it was run: as §1, with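 “Cells were kept in RPMI 1640 with 25 mM HEPES, 10% FCS and gentamicin at 37 °C under 5% CO2, and plated at 4,000-20,000 cells/well. After 24” for “After 24”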
# [10] = system: VCaP; experiment: Antiproliferative activity against human VCaP cells assessed as T/C value at 1 x 10^1 uM incubated for 96 hrs by propidium iodide based 2D monolayer assay
# How it was run: as §1, with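 “Cells were kept in RPMI 1640 with 25 mM HEPES, 10% FCS and gentamicin at 37 °C under 5% CO2, and plated at 4,000-20,000 cells/well. After 24” for “After 24”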
# [11] = system: VCaP; experiment: Antiproliferative activity against human VCaP cells assessed as T/C value at 3.2 x 10^1 uM incubated for 96 hrs by propidium iodide based 2D monolayer assay; how it was run: as §2
# [12] = system: VCaP; experiment: Antiproliferative activity against human VCaP cells assessed as T/C value at 1 x 10^2 uM incubated for 96 hrs by propidium iodide based 2D monolayer assay
# How it was run: as §1, with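 “Cells were kept in RPMI 1640 with 25 mM HEPES, 10% FCS and gentamicin at 37 °C under 5% CO2, and plated at 4,000-20,000 cells/well. After 24” for “After 24”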
# [13] = system: LNCaP; experiment: Antiproliferative activity against human LNCAP cells assessed as T/C value at 3.2 x 10^-3 uM incubated for 96 hrs by propidium iodide based 2D monolayer assay
# How it was run: as §1, with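 “Cells were kept in RPMI 1640 with 25 mM HEPES, 10% FCS and gentamicin at 37 °C under 5% CO2, and plated at 4,000-20,000 cells/well. After 24” for “After 24”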
# [14] = system: LNCaP; experiment: Antiproliferative activity against human LNCAP cells assessed as T/C value at 1 x 10^-2 uM incubated for 96 hrs by propidium iodide based 2D monolayer assay
# How it was run: as §1, with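 “Cells were kept in RPMI 1640 with 25 mM HEPES, 10% FCS and gentamicin at 37 °C under 5% CO2, and plated at 4,000-20,000 cells/well. After 24” for “After 24”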
# [15] = system: LNCaP; experiment: Antiproliferative activity against human LNCAP cells assessed as T/C value at 3.2 x 10^-2 uM incubated for 96 hrs by propidium iodide based 2D monolayer assay
# How it was run: as §1, with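 “Cells were kept in RPMI 1640 with 25 mM HEPES, 10% FCS and gentamicin at 37 °C under 5% CO2, and plated at 4,000-20,000 cells/well. After 24” for “After 24”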
# [16] = system: LNCaP; experiment: Antiproliferative activity against human LNCAP cells assessed as T/C value at 1 x 10^-1 uM incubated for 96 hrs by propidium iodide based 2D monolayer assay
# How it was run: as §1, with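 “Cells were kept in RPMI 1640 with 25 mM HEPES, 10% FCS and gentamicin at 37 °C under 5% CO2, and plated at 4,000-20,000 cells/well. After 24” for “After 24”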
# [17] = system: LNCaP; experiment: Antiproliferative activity against human LNCAP cells assessed as T/C value at 1 uM incubated for 96 hrs by propidium iodide based 2D monolayer assay
# How it was run: as §1, with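 “Cells were kept in RPMI 1640 with 25 mM HEPES, 10% FCS and gentamicin at 37 °C under 5% CO2, and plated at 4,000-20,000 cells/well. After 24” for “After 24”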
# [18] = system: LNCaP; experiment: Antiproliferative activity against human LNCAP cells assessed as T/C value at 3.2 uM incubated for 96 hrs by propidium iodide based 2D monolayer assay
# How it was run: as §1, with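 “Cells were kept in RPMI 1640 with 25 mM HEPES, 10% FCS and gentamicin at 37 °C under 5% CO2, and plated at 4,000-20,000 cells/well. After 24” for “After 24”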
# [19] = system: LNCaP; experiment: Antiproliferative activity against human LNCAP cells assessed as T/C value at 3.2 x 10^1 uM incubated for 96 hrs by propidium iodide based 2D monolayer assay
# How it was run: as §1, with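 “Cells were kept in RPMI 1640 with 25 mM HEPES, 10% FCS and gentamicin at 37 °C under 5% CO2, and plated at 4,000-20,000 cells/well. After 24” for “After 24”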
# [20] = system: LNCaP; experiment: Antiproliferative activity against human LNCAP cells assessed as T/C value at 1 x 10^2 uM incubated for 96 hrs by propidium iodide based 2D monolayer assay
# How it was run: as §1, with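 “Cells were kept in RPMI 1640 with 25 mM HEPES, 10% FCS and gentamicin at 37 °C under 5% CO2, and plated at 4,000-20,000 cells/well. After 24” for “After 24”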
# [21] = system: CWR22R; experiment: Antiproliferative activity against human 22Rv1 cells assessed as T/C value at 3.2 x 10^-2 uM incubated for 96 hrs by propidium iodide based 2D monolayer assay
# How it was run: as §1, with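 “Cells were kept in RPMI 1640 with 25 mM HEPES, 10% FCS and gentamicin at 37 °C under 5% CO2, and plated at 4,000-20,000 cells/well. After 24” for “After 24”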
# [22] = system: CWR22R; experiment: Antiproliferative activity against human 22Rv1 cells assessed as T/C value at 1 x 10^-1 uM incubated for 96 hrs by propidium iodide based 2D monolayer assay
# How it was run: as §1, with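 “Cells were kept in RPMI 1640 with 25 mM HEPES, 10% FCS and gentamicin at 37 °C under 5% CO2, and plated at 4,000-20,000 cells/well. After 24” for “After 24”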
# [23] = system: CWR22R; experiment: Antiproliferative activity against human 22Rv1 cells assessed as T/C value at 3.2 x 10^-1 uM incubated for 96 hrs by propidium iodide based 2D monolayer assay
# How it was run: as §1, with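 “Cells were kept in RPMI 1640 with 25 mM HEPES, 10% FCS and gentamicin at 37 °C under 5% CO2, and plated at 4,000-20,000 cells/well. After 24” for “After 24”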
# [24] = system: CWR22R; experiment: Antiproliferative activity against human 22Rv1 cells assessed as T/C value at 1 uM incubated for 96 hrs by propidium iodide based 2D monolayer assay
# How it was run: as §1, with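 “Cells were kept in RPMI 1640 with 25 mM HEPES, 10% FCS and gentamicin at 37 °C under 5% CO2, and plated at 4,000-20,000 cells/well. After 24” for “After 24”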
# [25] = system: CWR22R; experiment: Antiproliferative activity against human 22Rv1 cells assessed as T/C value at 1 x 10^2 uM incubated for 96 hrs by propidium iodide based 2D monolayer assay
# How it was run: as §1, with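 “Cells were kept in RPMI 1640 with 25 mM HEPES, 10% FCS and gentamicin at 37 °C under 5% CO2, and plated at 4,000-20,000 cells/well. After 24” for “After 24”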
# [26] = system: DU-145; experiment: Antiproliferative activity against human DU145 cells assessed as T/C value at 3.2 x 10^-3 uM incubated for 96 hrs by propidium iodide based 2D monolayer assay; how it was run: as §1
# [27] = system: DU-145; experiment: Antiproliferative activity against human DU145 cells assessed as T/C value at 3.2 x 10^-2 uM incubated for 96 hrs by propidium iodide based 2D monolayer assay; how it was run: as §1
# [28] = system: DU-145; experiment: Antiproliferative activity against human DU145 cells assessed as T/C value at 1 uM incubated for 96 hrs by propidium iodide based 2D monolayer assay; how it was run: as §1
# [29] = system: DU-145; experiment: Antiproliferative activity against human DU145 cells assessed as T/C value at 3.2 uM incubated for 96 hrs by propidium iodide based 2D monolayer assay
# How it was run: as §1, with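 “Cells were kept in RPMI 1640 with 25 mM HEPES, 10% FCS and gentamicin at 37 °C under 5% CO2, and plated at 4,000-20,000 cells/well. After 24” for “After 24”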
# [30] = system: DU-145; experiment: Antiproliferative activity against human DU145 cells assessed as T/C value at 1 x 10^1 uM incubated for 96 hrs by propidium iodide based 2D monolayer assay; how it was run: as §1
# [31] = system: DU-145; experiment: Antiproliferative activity against human DU145 cells assessed as T/C value at 3.2 x 10^1 uM incubated for 96 hrs by propidium iodide based 2D monolayer assay
# How it was run: as §1, with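 “Cells were kept in RPMI 1640 with 25 mM HEPES, 10% FCS and gentamicin at 37 °C under 5% CO2, and plated at 4,000-20,000 cells/well. After 24” for “After 24”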
# [32] = system: DU-145; experiment: Antiproliferative activity against human DU145 cells assessed as T/C value at 1 x 10^2 uM incubated for 96 hrs by propidium iodide based 2D monolayer assay
# How it was run: as §1, with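 “Cells were kept in RPMI 1640 with 25 mM HEPES, 10% FCS and gentamicin at 37 °C under 5% CO2, and plated at 4,000-20,000 cells/well. After 24” for “After 24”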
SMILES,IC50 [1] [µM],IC70 [1] [µM],IC50 [2] [µM],IC70 [2] [µM],IC50 [3] [µM],IC70 [3] [µM],IC50 [4] [µM],IC70 [4] [µM],T/C [5] [%],T/C [6] [%],T/C [7] [%],T/C [8] [%],T/C [9] [%],T/C [10] [%],T/C [11] [%],T/C [12] [%],T/C [13] [%],T/C [14] [%],T/C [15] [%],T/C [16] [%],further results
CC1(C)C(=O)N(c2ccc(C#N)cc2C(F)(F)F)C(=S)N1c1cccc(S(F)(F)(F)(F)F)c1,100,> 100,100,> 100,4.1,19.9,100,> 100,106,84,88,76,64,59,57,57,83,91,103,94,T/C [17]: 79%; T/C [18]: 54%; T/C [19]: 32%; T/C [20]: 21%; T/C [21]: 107%; T/C [22]: 102%; T/C [23]: 101%; T/C [24]: 97%; T/C [25]: 51%; T/C [26]: 102%; T/C [27]: 107%; T/C [28]: 112%; T/C [29]: 116%; T/C [30]: 96%; T/C [31]: 87%; T/C [32]: 83%
CC(O)(COc1ccc(S(F)(F)(F)(F)F)cc1)C(=O)Nc1cc(C(F)(F)F)cc(C(F)(F)F)c1 (racemic),6.5,7.99,3.2,4.07,1.9,2.45,2.4,3.22,105,102,107,98,30,21,4,6,92,92,99,100,T/C [17]: 89%; T/C [18]: 15%; T/C [19]: 2%; T/C [20]: 1%; T/C [21]: 105%; T/C [22]: 106%; T/C [23]: 110%; T/C [24]: 109%; T/C [25]: 4%; T/C [26]: 103%; T/C [27]: 106%; T/C [28]: 117%; T/C [29]: 104%; T/C [30]: 16%; T/C [31]: 6%; T/C [32]: 1%
